# System: human sural nerve
# Type: binding
# Details: topical 100 µM on human nerve sections from multiple patients
# Summary of the method: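 Human peripheral nerve from nerve-resection patients, cut as 10 µm unfixed sections, humidified 30 min. Test compound in 0.5X HBSS applied topically and incubated 30 min in a humidified chamber. Carboxyfluorescein served as the free-dye control. Sections were washed twice with 0.5X HBSS and once with PBS, then coverslipped and imaged at once on a dissecting scope or confocal (488 nm excitation, 515/25 nm emission, 10x air objective).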
substance,measurement,value
carboxyfluorescein,binding of free dye control to human nerve,only weak non-specific binding

# Source: article PMC6096382 (Theranostics, 2018)
